Results taken from ChEMBL document CHEMBL4689842, “EUbOPEN Chemogenomics Library wave 1” (2021).
Where “and” joins values, the source holds several entries; their conditions need not be identical. Equal entries are not always repeated.

System: Fibroblast
Test: Multiplex assay against human fibroblast
Type: toxicity, cell-based
Outline: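 Live cells were stained at seeding with Hoechst33342, BioTracker Green Microtubule Cytoskeleton Dye, MitoTracker Red and Annexin V Alexa Fluor 680. Following compound addition, they were imaged on a CQ1 microscope at 37°C and 5% CO2 and gated by CellPathfinder machine learning into Hoechst high-intensity objects or normal cells, with normal cells split into healthy, pyknosed or fragmented nuclei and pyknosed cells into mitotic or apoptotic. Tubulin, mitochondrial-mass and membrane-permeability phenotypes are per cents of healthy-nucleus cells.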

[1] = 12 h, 1 µM, compound concentration 1 uM, replicate 1
[2] = 12 h, 1 µM, compound concentration 1 uM, replicate 2
[3] = 12 h, 10 µM, compound concentration 10 uM, replicate 1
[4] = 12 h, 10 µM, compound concentration 10 uM, replicate 2
[5] = 24 h, 1 µM, compound concentration 1 uM, replicate 1
[6] = 24 h, 1 µM, compound concentration 1 uM, replicate 2
[7] = 24 h, 10 µM, compound concentration 10 uM, replicate 1
[8] = 24 h, 10 µM, compound concentration 10 uM, replicate 2
[9] = 48 h, 1 µM, compound concentration 1 uM, replicate 1
[10] = 48 h, 1 µM, compound concentration 1 uM, replicate 2
[11] = 48 h, 10 µM, compound concentration 10 uM, replicate 1
[12] = 48 h, 10 µM, compound concentration 10 uM, replicate 2

In the case of `Cc1c(-c2ccc(O)cc2)n(Cc2ccc(OCCN3CCCCCC3)cc2)c2ccc(O)cc12` [BAZEDOXIFENE], the “Population Apoptotic (%)” value [1] is reported as 69%, the “Population Fragmented Nuclei (%)” value [1] is reported as 27% and the “Population Healthy Nuclei (%)” value [1] is reported as 33%. For the same molecule, the “Population Hoechst High Intensity Objects (%)” value [1] was 13%, the “Population Membrane Permeable-Phenotype (%)” value [1] was 16% and the “Population Mitochondria Different-Phenotype (%)” value [1] was 19%. The “Population Mitotic Cells (%)” value [1] was 30%, the “Population Normal (%)” value [1] was 86% and the “Population Pyknosed Nuclei (%)” value [1] was 39%. The “Population Tubulin-Different-Phenotype (%)” value [1] was 58%, the “Total Cell Count” value [1] was 106 and the “Population Apoptotic (%)” value [2] was 0%. For the same molecule, the “Population Fragmented Nuclei (%)” value [2] was 13%, the “Population Healthy Nuclei (%)” value [2] was 81% and the “Population Hoechst High Intensity Objects (%)” value [2] was 10%. The “Population Membrane Permeable-Phenotype (%)” value [2] was 5%, the “Population Mitochondria Different-Phenotype (%)” value [2] was 20% and the “Population Mitotic Cells (%)” value [2] was 100%. For the same molecule, the “Population Normal (%)” value [2] was 89%, the “Population Pyknosed Nuclei (%)” value [2] was 4% and the “Population Tubulin-Different-Phenotype (%)” value [2] was 17%. For the same molecule, the “Total Cell Count” value [2] was 48, the “Population Apoptotic (%)” value [3] was 72% and the “Population Fragmented Nuclei (%)” value [3] was 27%. The “Population Healthy Nuclei (%)” value [3] was 36%, the “Population Hoechst High Intensity Objects (%)” value [3] was 26% and the “Population Membrane Permeable-Phenotype (%)” value [3] was 12%. The “Population Mitochondria Different-Phenotype (%)” value [3] was 35%, the “Population Mitotic Cells (%)” value [3] was 27% and the “Population Normal (%)” value [3] was 73%. For the same molecule, the “Population Pyknosed Nuclei (%)” value [3] was 36%, the “Population Tubulin-Different-Phenotype (%)” value [3] was 85% and the “Total Cell Count” value [3] was 149. For the same molecule, the “Population Apoptotic (%)” value [4] was 60%, the “Population Fragmented Nuclei (%)” value [4] was 7% and the “Population Healthy Nuclei (%)” value [4] was 56%. The “Population Hoechst High Intensity Objects (%)” value [4] was 2%, the “Population Membrane Permeable-Phenotype (%)” value [4] was 26% and the “Population Mitochondria Different-Phenotype (%)” value [4] was 100%. For the same molecule, the “Population Mitotic Cells (%)” value [4] was 40%, the “Population Normal (%)” value [4] was 97% and the “Population Tubulin-Different-Phenotype (%)” value [4] was 100%. For the same molecule, the “Total Cell Count” value [4] was 42, the “Population Apoptotic (%)” value [5] was 80% and the “Population Fragmented Nuclei (%)” value [5] was 27%. For the same molecule, the “Population Healthy Nuclei (%)” value [5] was 49%, the “Population Hoechst High Intensity Objects (%)” value [5] was 14% and the “Population Membrane Permeable-Phenotype (%)” value [5] was 22%. For the same molecule, the “Population Mitochondria Different-Phenotype (%)” value [5] was 8%, the “Population Mitotic Cells (%)” value [5] was 19% and the “Population Normal (%)” value [5] was 85%. For the same molecule, the “Population Pyknosed Nuclei (%)” value [5] was 23%, the “Population Tubulin-Different-Phenotype (%)” value [5] was 46% and the “Total Cell Count” value [5] was 106. The “Population Apoptotic (%)” value [6] was 11%, the “Population Fragmented Nuclei (%)” value [6] was 8% and the “Population Healthy Nuclei (%)” value [6] was 75%. For the same molecule, the “Population Hoechst High Intensity Objects (%)” value [6] was 3%, the “Population Membrane Permeable-Phenotype (%)” value [6] was 2% and the “Population Mitochondria Different-Phenotype (%)” value [6] was 6%. The “Population Mitotic Cells (%)” value [6] was 88%, the “Population Normal (%)” value [6] was 96% and the “Population Pyknosed Nuclei (%)” value [6] was 15%. The “Population Tubulin-Different-Phenotype (%)” value [6] was 15%, the “Total Cell Count” value [6] was 60 and the “Population Apoptotic (%)” value [7] was 62%. For the same molecule, the “Population Fragmented Nuclei (%)” value [7] was 20%, the “Population Healthy Nuclei (%)” value [7] was 37% and the “Population Hoechst High Intensity Objects (%)” value [7] was 23%. The “Population Membrane Permeable-Phenotype (%)” value [7] was 12%, the “Population Mitochondria Different-Phenotype (%)” value [7] was 71% and the “Population Mitotic Cells (%)” value [7] was 37%. The “Population Normal (%)” value [7] was 76%, the “Population Pyknosed Nuclei (%)” value [7] was 41% and the “Population Tubulin-Different-Phenotype (%)” value [7] was 84%. The “Total Cell Count” value [7] was 134, the “Population Apoptotic (%)” value [8] was 68% and the “Population Fragmented Nuclei (%)” value [8] was 22%. The “Population Healthy Nuclei (%)” value [8] was 30%, the “Population Hoechst High Intensity Objects (%)” value [8] was 20% and the “Population Membrane Permeable-Phenotype (%)” value [8] was 75%. The “Population Mitochondria Different-Phenotype (%)” value [8] was 100%, the “Population Mitotic Cells (%)” value [8] was 31% and the “Population Normal (%)” value [8] was 80%. For the same molecule, the “Population Pyknosed Nuclei (%)” value [8] was 47%, the “Population Tubulin-Different-Phenotype (%)” value [8] was 100% and the “Total Cell Count” value [8] was 50. For the same molecule, the “Population Apoptotic (%)” value [9] was 50%, the “Population Fragmented Nuclei (%)” value [9] was 42% and the “Population Healthy Nuclei (%)” value [9] was 51%. For the same molecule, the “Population Hoechst High Intensity Objects (%)” value [9] was 14%, the “Population Membrane Permeable-Phenotype (%)” value [9] was 26% and the “Population Mitochondria Different-Phenotype (%)” value [9] was 4%. For the same molecule, the “Population Mitotic Cells (%)” value [9] was 50%, the “Population Normal (%)” value [9] was 85% and the “Population Pyknosed Nuclei (%)” value [9] was 6%. For the same molecule, the “Population Tubulin-Different-Phenotype (%)” value [9] was 44%, the “Total Cell Count” value [9] was 115 and the “Population Apoptotic (%)” value [10] was 75%. The “Population Fragmented Nuclei (%)” value [10] was 27%, the “Population Healthy Nuclei (%)” value [10] was 68% and the “Population Hoechst High Intensity Objects (%)” value [10] was 16%. For the same molecule, the “Population Membrane Permeable-Phenotype (%)” value [10] was 15%, the “Population Mitochondria Different-Phenotype (%)” value [10] was 1% and the “Population Mitotic Cells (%)” value [10] was 25%. For the same molecule, the “Population Normal (%)” value [10] was 83%, the “Population Pyknosed Nuclei (%)” value [10] was 3% and the “Population Tubulin-Different-Phenotype (%)” value [10] was 46%. The “Total Cell Count” value [10] was 123, the “Population Apoptotic (%)” value [11] was 85% and the “Population Fragmented Nuclei (%)” value [11] was 39%. For the same molecule, the “Population Healthy Nuclei (%)” value [11] was 29%, the “Population Hoechst High Intensity Objects (%)” value [11] was 18% and the “Population Membrane Permeable-Phenotype (%)” value [11] was 33%. For the same molecule, the “Population Mitochondria Different-Phenotype (%)” value [11] was 55%, the “Population Mitotic Cells (%)” value [11] was 14% and the “Population Normal (%)” value [11] was 81%. For the same molecule, the “Population Pyknosed Nuclei (%)” value [11] was 30%, the “Population Tubulin-Different-Phenotype (%)” value [11] was 81% and the “Total Cell Count” value [11] was 112. The “Population Apoptotic (%)” value [12] was 83%, the “Population Fragmented Nuclei (%)” value [12] was 42% and the “Population Healthy Nuclei (%)” value [12] was 37%. The “Population Hoechst High Intensity Objects (%)” value [12] was 35%, the “Population Membrane Permeable-Phenotype (%)” value [12] was 21% and the “Population Mitochondria Different-Phenotype (%)” value [12] was 47%. The “Population Mitotic Cells (%)” value [12] was 16%, the “Population Normal (%)” value [12] was 64% and the “Population Pyknosed Nuclei (%)” value [12] was 19%. For the same molecule, the “Population Tubulin-Different-Phenotype (%)” value [12] was 65% and the “Total Cell Count” value [12] was 95.

In the case of `CNCc1ccc(-c2cc(-c3nc(-c4ccc(S(=O)(=O)C(C)C)cc4)cnc3N)on2)cc1` [BERZOSERTIB], the “Population Apoptotic (%)” value [1] is reported as 45% and 78%, the “Population Fragmented Nuclei (%)” value [1] is reported as 22% and 31% and the “Population Hoechst High Intensity Objects (%)” value [1] is reported as 63% and 99%. For the same molecule, the “Population Membrane Permeable-Phenotype (%)” value [1] was 1%, the “Population Mitochondria Different-Phenotype (%)” value [1] was 0% and the “Population Mitotic Cells (%)” value [1] was 54% and 21%. For the same molecule, the “Population Pyknosed Nuclei (%)” value [1] was 54% and 63%, the “Population Apoptotic (%)” value [2] was 47% and 100% and the “Population Fragmented Nuclei (%)” value [2] was 47% and 96%. For the same molecule, the “Population Hoechst High Intensity Objects (%)” value [2] was 68% and 95%, the “Population Membrane Permeable-Phenotype (%)” value [2] was 14% and 0% and the “Population Mitochondria Different-Phenotype (%)” value [2] was 4%. For the same molecule, the “Population Tubulin-Different-Phenotype (%)” value [2] was 0%, the “Population Apoptotic (%)” value [3] was 51% and 76% and the “Population Fragmented Nuclei (%)” value [3] was 24% and 41%. For the same molecule, the “Population Healthy Nuclei (%)” value [3] was 21%, the “Population Hoechst High Intensity Objects (%)” value [3] was 64% and 99% and the “Population Membrane Permeable-Phenotype (%)” value [3] was 5%. The “Population Mitochondria Different-Phenotype (%)” value [3] was 1%, the “Population Mitotic Cells (%)” value [3] was 48% and 23% and the “Population Pyknosed Nuclei (%)” value [3] was 54%. For the same molecule, the “Population Tubulin-Different-Phenotype (%)” value [3] was 8%, the “Total Cell Count” value [3] was 976 and 2548 and the “Population Apoptotic (%)” value [4] was 48% and 100%. For the same molecule, the “Population Fragmented Nuclei (%)” value [4] was 54% and 93%, the “Population Hoechst High Intensity Objects (%)” value [4] was 69% and 96% and the “Population Membrane Permeable-Phenotype (%)” value [4] was 12% and 0%. For the same molecule, the “Population Mitochondria Different-Phenotype (%)” value [4] was 6% and 0%, the “Population Tubulin-Different-Phenotype (%)” value [4] was 3% and 0% and the “Population Fragmented Nuclei (%)” value [5] was 66% and 26%. For the same molecule, the “Population Hoechst High Intensity Objects (%)” value [5] was 99% and 67%, the “Population Membrane Permeable-Phenotype (%)” value [5] was 0% and 1% and the “Population Mitochondria Different-Phenotype (%)” value [5] was 0%. For the same molecule, the “Population Mitotic Cells (%)” value [5] was 100% and 57%, the “Population Pyknosed Nuclei (%)” value [5] was 33% and 40% and the “Population Tubulin-Different-Phenotype (%)” value [5] was 0%. For the same molecule, the “Population Apoptotic (%)” value [6] was 37% and 100%, the “Population Fragmented Nuclei (%)” value [6] was 53% and 94% and the “Population Hoechst High Intensity Objects (%)” value [6] was 69% and 96%. For the same molecule, the “Population Membrane Permeable-Phenotype (%)” value [6] was 25%, the “Population Mitochondria Different-Phenotype (%)” value [6] was 12% and the “Population Fragmented Nuclei (%)” value [7] was 0% and 19%. For the same molecule, the “Population Hoechst High Intensity Objects (%)” value [7] was 100% and 68%, the “Population Membrane Permeable-Phenotype (%)” value [7] was 0% and 8% and the “Population Mitochondria Different-Phenotype (%)” value [7] was 0%. For the same molecule, the “Population Tubulin-Different-Phenotype (%)” value [7] was 0%, the “Population Apoptotic (%)” value [8] was 54% and the “Population Fragmented Nuclei (%)” value [8] was 93% and 42%. The “Population Hoechst High Intensity Objects (%)” value [8] was 97% and 74%, the “Population Mitochondria Different-Phenotype (%)” value [8] was 7% and the “Population Mitotic Cells (%)” value [8] was 45%. The “Population Pyknosed Nuclei (%)” value [8] was 33% and the “Population Tubulin-Different-Phenotype (%)” value [8] was 11%.
